Data: ChEMBL document CHEMBL1121816, “Adrenoceptor blocking agents. Compounds related to metoprolol” (1981)

Experiments:
[1] = organism: Felis catus; experiment: Antagonistic effect of compound on peripheral vascular resistance was measured as KB in cats; assay type: functional
Procedure, shortened: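 Reserpinized (5 mg/kg, 18 h prior), pentobarbital-anesthetized, vagotomized, ventilated cats. One hind leg perfused with the animal's own blood via the femoral artery at a constant flow above 10 mL/min; resistance read as perfusion pressure. Compound infused iv for 10 min in five stepwise concentrations, each followed by ia isoprenaline at about 80%-maximal dose. KB assumes competitive antagonism.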

[2] = molecular target: Beta-1 adrenergic receptor (Homo sapiens) (UniProt P08588); experiment: Agonistic effect of compound against beta-1-adrenergic receptor given as geometric mean (KA) of effect on heart rate; assay type: functional; settings: Felis catus
Procedure, shortened: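 Cats of either sex (2.6–3.2 kg), starved 24 h, given reserpine 5 mg/kg 18 h before; pentobarbital 30 mg/kg ip, then 0.1 mg/min/kg infusion; ventilated, bilaterally vagotomized. Heart rate triggered from carotid pressure. Compound infused iv for 10 min at 1.0 mL/min in five rising concentrations. KA taken as the dose giving a semimaximal heart-rate increase.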

[3] = molecular target: Beta-1 adrenergic receptor (Homo sapiens) (UniProt P08588); experiment: Intrinsic activity of compound against beta-1-adrenergic receptor given as percent of maximal heart rate by iv injection of supramaximal doses of isoprenaline (IPR); assay type: functional, organism-based; settings: Felis catus

Sequence of Beta-1 adrenergic receptor (Homo sapiens) (P08588 whole entry, looked up, the tested form may be a part): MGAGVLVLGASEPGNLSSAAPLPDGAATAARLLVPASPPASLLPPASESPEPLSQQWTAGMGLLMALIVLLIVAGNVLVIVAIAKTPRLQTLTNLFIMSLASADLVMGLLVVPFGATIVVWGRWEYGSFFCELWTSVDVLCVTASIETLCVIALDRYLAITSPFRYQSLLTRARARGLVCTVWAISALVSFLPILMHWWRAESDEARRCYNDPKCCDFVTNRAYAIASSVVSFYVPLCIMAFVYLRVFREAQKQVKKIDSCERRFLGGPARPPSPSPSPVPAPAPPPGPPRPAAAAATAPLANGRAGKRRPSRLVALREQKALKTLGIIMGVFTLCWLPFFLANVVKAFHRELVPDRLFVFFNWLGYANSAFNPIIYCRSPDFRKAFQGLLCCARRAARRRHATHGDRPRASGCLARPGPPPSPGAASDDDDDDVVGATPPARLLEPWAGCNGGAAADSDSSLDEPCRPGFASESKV

Row | SMILES | KB [1] [µM/kg] | KA [2] [µM/kg] | Intrinsic activity [3] [%]
1 | COCCc1ccc(OCC(O)CNC(C)C)cc1.Cl (stereo unspecified) | 0.87 |  | 
2 | COc1ccc(OCC(O)CNC(C)C)cc1.Cl (stereo unspecified) | 3.42 | 0.119 | 81.2
3 | COCCc1ccc(C(O)CNC(C)C)cc1.Cl (stereo unspecified) | 23.6 | 0.536 | 22.5
4 | Cc1ccc(OCCC(O)CNC(C)C)cc1.Cl (stereo unspecified) | 1.82 |  | 
5 | COc1ccc(CCC(O)CNC(C)C)cc1.Cl (stereo unspecified) | 30.8 |  | 4.5
6 | COCc1ccc(CC(O)CNC(C)C)cc1.Cl (stereo unspecified) | 6.1 |  | 
